The text below walks through data of BindingDB's records for doi:10.1021/acs.jmedchem.5b01762 (University of Illinois At Chicago, 2016).

Where only a bound is given, the exact number is not on record here.

One may read the IC50 as the point on the concentration scale where inhibition reaches its midpoint.

The target of assay [1] is T1, DNA repair protein RAD51 homolog 1 (Homo sapiens, UniProt Q06609).
T1 sequence (Q06609 whole entry): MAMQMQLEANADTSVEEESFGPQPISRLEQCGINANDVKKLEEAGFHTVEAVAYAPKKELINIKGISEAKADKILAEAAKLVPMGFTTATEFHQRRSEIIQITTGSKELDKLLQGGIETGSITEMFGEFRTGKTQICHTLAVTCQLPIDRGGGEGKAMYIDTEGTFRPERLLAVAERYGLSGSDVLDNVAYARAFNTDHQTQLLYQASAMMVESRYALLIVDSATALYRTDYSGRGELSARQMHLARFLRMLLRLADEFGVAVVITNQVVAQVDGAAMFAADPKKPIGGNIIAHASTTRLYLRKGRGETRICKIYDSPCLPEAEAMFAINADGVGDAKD
Briefly: Inhibition of human N-terminal 6-histidine/Avi-tagged recombinant RAD51 expressed in Escherichia coli BL21(DE3) assessed as D-loop formation using 5'-32P-labeled 90-mer ssDNA as substrate preincubated for 10 mins followed by substrate addition with subsequent incubation with substrate for 5 mins measured after 20 mins in presence of supercoiled pRS306 dsDNA by agarose gel electrophoresis.

For assay [2], the target named is T1, DNA repair protein RAD51 homolog 1. Briefly: Inhibition of Escherichia coli BL21(DE3) expressing human N-terminal 6-histidine/Avi-tagged RAD51 binding to 5'-Alexa488-oligo-dT45 ssDNA preincubated for 40 mins followed by substrate addition measured after 40 mins by fluorescence polarization based microplate method. In a few lines:
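Human RAD51 preincubated with compound in DMSO at 37 °C for 40 min, then 5'-Alexa488-oligo-dT45 added and incubated another 40 min at 37 °C. Buffer: 20 mM HEPES pH 7.5, 2 mM ATP, 10 mM MgCl2, 0.1 mM TCEP. IC50 from least-squares dose–response fits with standard error.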

In the case of `COc1ccc2c(c1)NC(c1ccc(N(C)C)cc1)c1cccn1-2` (configuration not stated), the IC50 in assay [1] and in assay [2] was over 100 µM each time.
